Reference: publication PMC7495461 (ACS Omega, 2020)

Assays:
HepG2 cells [1] = test: MTT cell viability assay; format: cell-based; conditions: Homo sapiens, HepG2, 48 h, read-out: HepG2 IC50
How it was run: (§1)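 MCF-7 or HepG2 cells were seeded at 8000–9000 cells/well. After 10 h they were exposed to test compound (0.1–80 μM) for 48 h at 37 °C in a humidified CO2 incubator. Medium was replaced with MTT (from a 5 mg/mL PBS pH 7.4 stock) in DMEM for 4–5 h. Formazan was dissolved in DMSO and absorbance read at 570/590 nm. Percent viability was used to derive IC50, with mean ± SD of n = 3 and paclitaxel as positive control.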

MARK4 = biological target: T1, MARK4 (Homo sapiens, UniProt Q96L34); test: MARK4 enzyme inhibition assay; format: biochemical
T1 sequence (Q96L34 1-752): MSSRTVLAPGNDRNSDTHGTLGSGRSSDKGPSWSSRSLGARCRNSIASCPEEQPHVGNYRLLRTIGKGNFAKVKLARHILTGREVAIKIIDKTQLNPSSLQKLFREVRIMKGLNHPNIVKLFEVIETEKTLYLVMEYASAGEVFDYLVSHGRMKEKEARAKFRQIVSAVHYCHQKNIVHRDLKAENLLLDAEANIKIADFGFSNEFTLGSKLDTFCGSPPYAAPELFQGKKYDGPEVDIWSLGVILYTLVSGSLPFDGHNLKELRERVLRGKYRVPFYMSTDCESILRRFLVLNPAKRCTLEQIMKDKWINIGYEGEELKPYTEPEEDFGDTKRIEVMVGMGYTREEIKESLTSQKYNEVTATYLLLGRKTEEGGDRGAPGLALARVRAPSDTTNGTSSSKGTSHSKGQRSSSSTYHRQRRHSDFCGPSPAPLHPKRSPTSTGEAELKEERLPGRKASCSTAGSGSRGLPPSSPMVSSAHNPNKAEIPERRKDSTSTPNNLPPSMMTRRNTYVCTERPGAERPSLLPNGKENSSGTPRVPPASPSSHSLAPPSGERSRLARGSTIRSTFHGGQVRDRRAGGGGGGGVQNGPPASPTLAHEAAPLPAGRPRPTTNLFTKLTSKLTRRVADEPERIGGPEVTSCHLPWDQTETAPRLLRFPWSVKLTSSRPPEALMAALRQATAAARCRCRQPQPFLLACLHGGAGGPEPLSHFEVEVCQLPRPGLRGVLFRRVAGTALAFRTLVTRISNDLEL

MCF-7 cells [2] = test: MTT cell viability assay; format: cell-based; conditions: Homo sapiens, MCF7, 48 h, read-out: MCF-7 IC50
How it was run: as §1

MCF-7 cells [3] = test: Estimation of ROS production; format: cell-based, human; conditions: MCF-7, IC50 dose, 5–6 h, vs vehicle control
How it was run: (§2)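 MCF-7 or HepG2 cells were plated at 2.5 × 10^5 cells/well, treated next day for 5–6 h, with H2O2 as positive control. They were loaded with 10 μM DCFDA for 30 min at 37 °C in the dark, then trypsinized and pelleted. DCF fluorescence was read by spectrofluorimeter (ex 485, em 500–550 nm). Measurements were triplicate, with unpaired t-test against vehicle control.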

HEK293 cells = test: MTT cell viability assay, noncancerous cells; format: cell-based, human; conditions: up to 100 μM, 48 h
How it was run: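 HEK293 cells were exposed to increasing test compound concentrations for 48 h. Viability was expressed as viable cells as a percentage of untreated control. Data are mean ± SD, n = 3.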

HepG2 cells [4] = test: Estimation of ROS production; format: cell-based, human; conditions: HepG2, IC50 dose, 5–6 h, vs vehicle control
How it was run: as §2

HepG2 cells [5] = test: Apoptosis assay; format: cell-based, human; conditions: IC50 dose, 10 h, Annexin-V/PI
How it was run: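 HepG2 cells were seeded at 2.5 × 10^5 cells/well in six-well plates and grown to 80% confluency. They were treated for 10 h at 37 °C, with media-only controls. Cells were trypsinized, washed three times with PBS and stained with FITC-Annexin-V and PI in Annexin binding buffer. About 10,000 events per sample were acquired by flow cytometry. Measurements were duplicate ± SD, with unpaired t-test against vehicle control.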

Row | SMILES | IC50 (HepG2 cells [1]) [µM] | IC50 (MARK4) [µM] | IC50 (MCF-7 cells [2]) [µM] | DCF fluorescence (level of ROS production) (MCF-7 cells [3]) | viability of noncancerous cells (HEK293) (HEK293 cells) | DCF fluorescence (level of ROS production) (HepG2 cells [4]) | apoptosis induced, % of HepG2 cells (HepG2 cells [5]) [%] | MARK4 inhibition at a single dose (MARK4; single dose of 20 μM, initial screening)
1 | Cc1ncc([N+](=O)[O-])n1C(=NO)c1ccc([N+](=O)[O-])cc1 [Compound 4g, N-[(2-Methyl-5-nitro-1H-imidazol-1-yl)(4-nitrophenyl)methylidene]hydroxylamine] | 25.3 | 16.2 | 22.5 | – | – | – | – | –
2 | Cc1ccc(C(=NO)n2c([N+](=O)[O-])cnc2C)cc1 [Compound 4c, N-[(2-Methyl-5-nitro-1H-imidazol-1-yl)(4-methylphenyl)methylidene]hydroxylamine] | 33.2 | > 20 | 32.5 | – | – | – | – | –
3 | Cc1ncc([N+](=O)[O-])n1C(=NO)c1ccc(Cl)cc1 [Compound 4f, N-[(4-Chlorophenyl)(2-methyl-5-nitro-1H-imidazol-1-yl)methylidene]hydroxylamine] | 24.8 | > 20 | 28.8 | – | – | – | – | –
4 | CCc1ccc(C(=NO)n2c([N+](=O)[O-])cnc2C)cc1 [Compound 4e, N-[(4-Ethylphenyl)(2-methyl-5-nitro-1H-imidazol-1-yl)methylidene]hydroxylamine] | 21.5 | 18.5 | 23.3 | – | – | – | – | –
5 | COc1ccc(C(=NO)n2c([N+](=O)[O-])cnc2C)cc1 [Compound 4b, N-[(4-Methoxyphenyl)(2-methyl-5-nitro-1H-imidazol-1-yl)methylidene]hydroxylamine] | 32.7 | > 20 | 34.4 | – | – | – | – | –
6 | Cc1ncc([N+](=O)[O-])n1C(=NO)c1ccccc1C(F)(F)F [Compound 4h, N-{(2-Methyl-5-nitro-1H-imidazol-1-yl)[2-(trifluoromethyl)phenyl]methylidene}hydroxyl Amine] | 5.99 | 1.47 | 3.74 | decreases | did not affect the viability | decreases | 20.8 | significant inhibition
7 | CCOc1ccc(C(=NO)n2c([N+](=O)[O-])cnc2C)cc1 [Compound 4d, N-[(4-Ethoxyphenyl)(2-methyl-5-nitro-1H-imidazol-1-yl)methylidene]hydroxylamine] | 35.4 | > 20 | 33.3 | – | – | – | – | –
8 | Cc1ncc([N+](=O)[O-])n1C(=NO)c1ccccc1 [Compound 4a, N-[(2-Methyl-5-nitro-1H-imidazol-1-yl)(phenyl)methylidene]hydroxylamine] | 38.5 | > 20 | 37.3 | – | – | – | – | –
